According to ChEMBL document CHEMBL3826882, “Discovery of 1-((2R,4aR,6R,7R,7aR)-2-Isopropoxy-2-oxidodihydro-4H,6H-spiro[furo[3,2-d][1,3,2]dioxaphosphinine-7,2'-oxetan]-6-yl)pyrimidine-2,4(1H,3H)-dione (JNJ-54257099), a 3'-5'-Cyclic Phosphate Ester Prodrug of 2'-Deoxy-2'-Spirooxetane Uridine Triphosphate Useful for HCV Inhibition” (J Med Chem, 2016):
Values belong to the compound of their own block, whether it stands above or below them.

Tests used:
[1] = Stability in dog primary hepatocytes assessed as parent compound level at 2 to 62.5 uM after 4 hrs using radiolabeled compound by LC-MS/MS analysis; type: ADME, cell-based, Canis lupus familiaris, Hepatocyte
Outline: (§1)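 Fresh primary hepatocyte cultures incubated with tritiated prodrug (5'-[3H]) at 2 and 62.5 µM for 4 and 24 h. Supernatants taken after protein precipitation and profiled by HPLC with radioactivity detection. Cell lysates profiled for metabolites by radio-LC. Cyclic monophosphate also measured by LC/MS/MS.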

Hepatocyte [2] = test: Drug metabolism in human primary hepatocyte supernatant assessed as 1-((4R,5R,7R,8R)-8-hydroxy-7-(hydroxymethyl)-1,6-dioxaspiro[3.4]octan-5-yl)pyrimidine-2,4(1H,3H)-dione formation at 2 to 62.5 uM after 4 to 24 hrs using radiolabeled compound by HPLC analysis; type: ADME, cell-based; conditions: hepatocytes; outline: as §1
Hepatocyte [3] = test: Prodrug conversion in human primary hepatocytes assessed as 2'-deoxy-2'-spirooxetane uridine triphosphate level per million cells at 2 uM after 4 hrs using radiolabelled compound by LC-MS/MS analysis; type: ADME, cell-based
Outline: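 Study A: fresh primary hepatocyte cultures from mouse, rat, dog and human incubated with tritiated prodrug at 2 or 62.5 µM for 4 or 24 h. Triphosphate in cell lysates reported as pmol/million hepatocytes. Duplicate or single measurements.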

Hepatocyte [4] = test: Drug metabolism in mouse primary hepatocyte supernatant assessed as 1-[(4aR,6R,7R,7aR)-2-hydroxy-2-oxidodihydro-4H-spiro[furo[3,2-d][1,3,2]dioxaphosphinine-7,2'-oxetan]-6-yl]pyrimidine-2,4(1H,3H)-dione formation at 2 to 62.5 uM after 4 to 24 hrs using radiolabelled compound by HPLC analysis; type: ADME, cell-based; conditions: hepatocytes; outline: as §1
Hepatocyte [5] = test: Drug metabolism in mouse primary hepatocyte supernatant assessed as 1-((4R,5R,7R,8R)-8-hydroxy-7-(hydroxymethyl)-1,6-dioxaspiro[3.4]octan-5-yl)pyrimidine-2,4(1H,3H)-dione formation at 2 to 62.5 uM after 4 to 24 hrs using radiolabeled compound by HPLC analysis; type: ADME, cell-based; conditions: hepatocytes; outline: as §1
Hepatocyte [6] = test: Stability in rat primary hepatocytes assessed as parent compound level at 2 to 62.5 uM after 24 hrs using radiolabeled compound by LC-MS/MS analysis; type: ADME, cell-based
Outline: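 Study A: rat primary cultured hepatocytes incubated with 5'-[3H]-labelled prodrug at 2 and 62.5 µM for 4 and 24h; cell lysates profiled by LC with radioactivity detection. Cyclic monophosphate co-eluted with parent and was assessed separately by LC/MS/MS. Duplicate or single measurements.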

Liver [7] = test: Cmax in dog liver assessed as 2'-deoxy-2'-spirooxetane uridine triphosphate at 50 mg/kg, po; type: ADME, organism-based, Canis lupus familiaris; parameters: dose 50 mg/kg, route oral; conditions: in vivo
Hepatocyte [8] = test: Prodrug conversion in human hepatocytes assessed as 2'-deoxy-2'-spirooxetane uridine triphosphate formation in presence of PDE5 inhibitor sildenafil by LC-MS/MS analysis; type: ADME, cell-based
[9] = Tmax in rat liver at 50 mg/kg, po; type: ADME, organism-based
Outline: (§2)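 Single oral dose of 50 mg/kg formulated in 20% HP-β-cyclodextrin. Prodrug and its triphosphate were measured in plasma and liver (ng/mL or ng/g) over time, and Cmax, tmax, AUC, tlast and t1/2 were derived. For some analytes, data from two independent studies are reported.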

Liver [10] = test: AUC (0 to infinity) in mouse liver assessed as 2'-deoxy-2'-spirooxetane uridine triphosphate at 50 mg/kg, po; type: ADME, organism-based; parameters: dose 50 mg/kg, time infinity, route oral; conditions: in vivo
Outline: (§3)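 Oral dose 50 mg/kg, formulated in 20% HP-β-cyclodextrin. Prodrug and triphosphate were measured in plasma and liver (ng/mL or ng/g). Parameters derived were Cmax, tmax, AUC0-last, AUC0-inf and t1/2. Some prodrug data come from two independent studies.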

[11] = Half life in rat plasma at 50 mg/kg, po; type: ADME, organism-based
Outline: (§4)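 Single oral dose of 50 mg/kg in 20% HP-β-cyclodextrin. Prodrug and triphosphate measured in plasma and liver over time (tlast 6–30 h). Half-life, Cmax, tmax and AUC0-last derived; liver/plasma ratio taken from AUC0-last. Prodrug data pooled from two independent studies.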

Hepatitis C virus [12] = test: Antiviral activity against HCV genotype 1b infected in human HuH7 cells assessed as inhibition of viral replication after 3 days by luciferase reporter gene assay; type: functional, organism-based, Hepacivirus hominis; conditions: Huh-7, 72 h
Outline: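 HCV 1b subgenomic luciferase replicon (Huh7-luc, clone ET, adaptive mutations E1202G, T1280I, K1846T). 2,500 cells were incubated with compound over a 9-point, 1/4 dilution series for 3 days. Replication was read as luciferase activity.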

Hepatitis C virus [13] = test: Antiviral activity against HCV genotype 3a infected in homozygous cDNA-uPA chimeric SCID mouse bearing humanized hepatocytes assessed as change in HCV RNA level in serum at 200 mg/kg, po bid administered through gavage for 7 days by RT-PCR method; type: functional, Hepacivirus hominis, Hepatocyte
Outline: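 Male chimeric SCID cDNA-uPA+/+ mice with human hepatocyte liver (≥70% replacement by blood human albumin) and serum HCV RNA >1.0×10^6 copies/mL the week before dosing. Oral gavage for 7 days in 20% HP-β-CD, 50-200 mg/kg QD or BID. Serum sampled pre-dose on days 1, 2, 3, 5 and 7. Real-time PCR; mean change in log10 copies/mL, day 7 vs day 1 pre-dose.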

Plasma = test: Tlast in rat plasma at 50 mg/kg, po; type: ADME, organism-based; conditions: in vivo; outline: as §2
Hepatocyte [14] = test: Prodrug conversion in human primary hepatocytes assessed as 2'-deoxy-2'-spirooxetane uridine triphosphate formation measured at 8 hrs by LC-MS/MS analysis; type: ADME, cell-based
Outline: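 Hepatocyte primary cultures followed over time for triphosphate formation in cell lysates: rat and mouse up to 24 h, human up to 96 h.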

Hepatocyte [15] = test: Prodrug conversion in human hepatocytes assessed as 2'-deoxy-2'-spirooxetane uridine triphosphate formation in presence of pan-PDE inhibitor ibudilast by LC-MS/MS analysis; type: ADME, cell-based
[16] = Ratio of AUC (0 to last) in dog liver to AUC (0 to last) in dog plasma; type: ADME, Canis lupus familiaris; outline: as §4
[17] = Tmax in rat plasma at 50 mg/kg, po; type: ADME, organism-based; outline: as §2
Liver [18] = test: Cmax in rat liver assessed as 2'-deoxy-2'-spirooxetane uridine triphosphate at 50 mg/kg, po; type: ADME, organism-based; parameters: dose 50 mg/kg, route oral; conditions: in vivo
[19] = Tmax in dog liver at 50 mg/kg, po; type: ADME, organism-based, Canis lupus familiaris; outline: as §2
[20] = AUC (0 to infinity) in rat plasma at 50 mg/kg, po; type: ADME, organism-based; parameters: dose 50 mg/kg, time infinity, route oral; outline: as §3
[21] = Half life in rat liver at 50 mg/kg, po; type: ADME, organism-based; outline: as §4
Liver [22] = test: AUC (0 to last) in rat liver at 50 mg/kg, po; type: ADME, organism-based; conditions: in vivo; outline: as §3
Hepatocyte [23] = test: Prodrug conversion in rat cryopreserved hepatocytes assessed as 2'-deoxy-2'-spirooxetane uridine triphosphate level per million cells at 10 uM after 2 hrs by LC-MS/MS analysis; type: ADME, cell-based
Outline: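 Plated cryopreserved hepatocytes (study B) incubated with 10 µM unlabeled prodrug for 2, 8 or 24 h. Triphosphate measured in cell lysates and expressed as pmol/million hepatocytes. Quantification limit 2 ng/10^6 cells.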

Liver [24] = test: AUC (0 to last) in dog liver assessed as 2'-deoxy-2'-spirooxetane uridine triphosphate at 50 mg/kg, po; type: ADME, organism-based, Canis lupus familiaris; conditions: in vivo; outline: as §3
[25] = AUC (0 to infinity) in dog plasma at 50 mg/kg, po; type: ADME, organism-based, Canis lupus familiaris; parameters: dose 50 mg/kg, time infinity, route oral; outline: as §3
Liver [26] = test: Tmax in mouse liver assessed as 2'-deoxy-2'-spirooxetane uridine triphosphate at 50 mg/kg, po; type: ADME, organism-based; conditions: in vivo; outline: as §2
[27] = AUC (0 to infinity) in mouse plasma at 50 mg/kg, po; type: ADME, organism-based; parameters: dose 50 mg/kg, route oral, time infinity; outline: as §3
[28] = Tmax in mouse plasma at 50 mg/kg, po; type: ADME, organism-based; outline: as §2

Stability [1]: Stable | Drug metabolism (Hepatocyte [2]): metabolite_detected | Drug metabolism (Hepatocyte [3]): 0.023 pmol | Drug metabolism (Hepatocyte [4]): metabolite_detected | Drug metabolism (Hepatocyte [5]): metabolite_detected | Stability (Hepatocyte [6]): Stable
Structure (SMILES): [3H]C1O[P@](=O)(OC(C)C)O[C@@H]2[C@@H]1O[C@@H](n1ccc(=O)[nH]c1=O)[C@@]21CCO1 (some centres undefined)

Structure (SMILES): CC(C)O[P@@]1(=O)OC[C@H]2O[C@@H](n3ccc(=O)[nH]c3=O)[C@@]3(CCO3)[C@@H]2O1
Cmax (Liver [7]): 46600 ng/g | Drug metabolism (Hepatocyte [8]): metabolite_notdetected | Tmax [9]: 1 h | AUC (Liver [10]): 129396 ng·h/g | half-life [11]: 4.8 h | EC50 (Hepatitis C virus [12]): > 100 µM | Activity (Hepatitis C virus [13]): -1.58 | Tlast (Plasma): 30 h | Drug metabolism (Hepatocyte [14]): metabolite_detected | Drug metabolism (Hepatocyte [15]): metabolite_notdetected | Kp [16]: 1.4 | Tmax [17]: 0.5 h | Cmax (Liver [18]): 73500 ng/g | Tmax [19]: 1 h | AUC(0-inf) [20]: 7440 ng·h/mL | half-life [21]: 5.3 h | AUClast (Liver [22]): 2489 ng·h/g | Drug metabolism (Hepatocyte [23]): 0.181 pmol | AUClast (Liver [24]): 223803 ng·h/g | AUC(0-inf) [25]: 29100 ng·h/mL | Tmax (Liver [26]): 2 h | AUC(0-inf) [27]: 2620 ng·h/mL | Tmax [28]: 0.5 h
